Laboratory results published in ChEMBL document CHEMBL1138853, “Synthesis and antituberculosis activity of a novel series of optically active 6-nitro-2,3-dihydroimidazo[2,1-b]oxazoles” (2006).
In brackets after ≈: the same amount, converted by molar mass.

Columns and labels:
[1] = tested on: Mycobacterium tuberculosis; assay: Antituberculosis activity against Mycobacterium tuberculosis H37Rv; format: functional
Outline: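 Agar dilution on 7H11 plates with drug-susceptible and drug-resistant M. tuberculosis H37Rv strains grown in Middlebrook 7H9 broth. Frozen stocks (-80 °C) diluted to about 10⁶ CFU/mL and spotted with a multipoint inoculator onto drug-containing plates. Drugs dissolved in DMSO and serially diluted 2-fold in DMSO. Read-out: MIC.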

[2] = tested on: Mycobacterium tuberculosis; assay: Reduction in log CFU of Mycobacterium tuberculosis Kurono infected in mouse lung at 50 mg/kg, po relative to control; format: functional
Outline: (§1)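 Mice weighing 20-25 g infected intravenously via tail vein with 10⁴ CFU of M. tuberculosis Kurono. Oral dosing once daily at 0.5-50 mg/kg for 10 days (n = 2), starting the day after infection. Sacrificed on day 11; lungs homogenised and dilution-plated on 7H11 agar at 37 °C for 14 days. Mean log CFU reduction calculated against untreated controls.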

[3] = tested on: Mycobacterium tuberculosis; assay: Reduction in log CFU of Mycobacterium tuberculosis Kurono infected in mouse lung at 5 mg/kg, po after 10 days; format: functional; outline: as §1
[4] = tested on: Mycobacterium tuberculosis; assay: Reduction in log CFU of Mycobacterium tuberculosis Kurono infected in mouse lung at 0.5 mg/kg, po after 10 days; format: functional; outline: as §1
[5] = tested on: Mycobacterium tuberculosis; assay: Reduction in log CFU of Mycobacterium tuberculosis Kurono infected in mouse lung at 10 mg/kg, po after 10 days; format: functional; outline: as §1
[6] = tested on: Mycobacterium tuberculosis; assay: Decrease in Mycobacterium tuberculosis count in mouse pulmonary; format: functional, organism-based
Outline: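 ICR male mice (20-25 g) infected intravenously via tail vein with 10⁴ CFU of M. tuberculosis Kurono. Dosed orally once daily as a 5% gum arabic suspension for 28 days (n = 6), starting the day after infection. Sacrificed on day 29; lung homogenates plated on 7H11 agar at 37 °C for 14 days. Counts compared with untreated controls.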

Row | Structure (SMILES) | MIC [1] [µg/mL] | Activity [2] | also measured
1 | O=[N+]([O-])c1cn2c(n1)OC(COCCc1ccccc1)C2 (centres undefined) | 1.56 (≈ 5.39 µM) |  | 
2 | C[C@]1(COc2ccc(N3CCC(Oc4ccc(Cl)cc4)CC3)cc2)Cn2cc([N+](=O)[O-])nc2O1 | 0.05 (≈ 0.103 µM) | 2.2 | 
3 | C[C@]1(COc2ccccc2)Cn2cc([N+](=O)[O-])nc2O1 | 0.05 (≈ 0.182 µM) | 2 | 
4 | C[C@]1(COc2ccc(N3CCC(Oc4ccccc4)CC3)cc2)Cn2cc([N+](=O)[O-])nc2O1 | 0.39 (≈ 0.866 µM) | 2.8 | 
5 | Cc1ccc(OC2CCN(c3ccc(OC[C@@]4(C)Cn5cc([N+](=O)[O-])nc5O4)cc3)CC2)cc1 | 0.78 (≈ 1.68 µM) | 0.6 | 
6 | CO[C@H]1/C=C/O[C@@]2(C)Oc3c(C)c(O)c4c(O)c(c(/C=N/N5CCN(C)CC5)c(O)c4c3C2=O)NC(=O)/C(C)=C\C=C\[C@H](C)[C@H](O)[C@@H](C)[C@@H](O)[C@@H](C)[C@H](OC(C)=O)[C@@H]1C [RIFAMPIN] | 0.1 (≈ 0.122 µM) |  | Activity [3]: 0.5
7 | Cc1ccc(OC[C@@]2(C)Cn3cc([N+](=O)[O-])nc3O2)cc1 | 0.012 (≈ 0.0415 µM) | 2.9 | 
8 | COc1ccc(OC2CCN(c3ccc(OC[C@@]4(C)Cn5cc([N+](=O)[O-])nc5O4)cc3)CC2)cc1 | 0.39 (≈ 0.812 µM) | 0.1 | 
9 | C[C@]1(COc2ccc(N3CCSCC3)cc2)Cn2cc([N+](=O)[O-])nc2O1 | 0.78 (≈ 2.07 µM) | 0 | 
10 | C[C@]1(COc2ccc(N3CCC(Oc4ccc(OC(F)(F)F)cc4)CC3)cc2)Cn2cc([N+](=O)[O-])nc2O1 [DELAMANID] | 0.006 (≈ 0.0112 µM) | >3.8 | Activity [4]: 2.5; Activity [5]: >4.4; Activity [6]: Dose-dependent effect
11 | C[C@]1(COc2ccc(OC(F)(F)F)cc2)Cn2cc([N+](=O)[O-])nc2O1 | 0.2 (≈ 0.557 µM) | >3.6 | Activity [4]: 0.4; Activity [5]: 3
12 | CC1(COc2ccccc2)Cn2cc([N+](=O)[O-])nc2O1 (centres undefined) | 0.1 (≈ 0.363 µM) |  | 
13 | C[C@]1(COc2ccc(N3CCC(Oc4ccccc4OC(F)(F)F)CC3)cc2)Cn2cc([N+](=O)[O-])nc2O1 | 0.39 (≈ 0.73 µM) | 3 | 
14 | C[C@]1(COc2ccc(N3CCC(Oc4ccc(C(F)(F)F)cc4)CC3)cc2)Cn2cc([N+](=O)[O-])nc2O1 | 0.012 (≈ 0.0231 µM) | 2.2 | 
15 | C[C@]1(COc2ccc(N3CCOCC3)cc2)Cn2cc([N+](=O)[O-])nc2O1 | 0.78 (≈ 2.16 µM) | 1.3 | 
16 | C[C@]1(COc2ccc(Cl)cc2)Cn2cc([N+](=O)[O-])nc2O1 | 0.024 (≈ 0.0775 µM) | >3.1 | 
17 | C[C@@]1(COc2ccccc2)Cn2cc([N+](=O)[O-])nc2O1 | 3.13 (≈ 11.4 µM) |  | 
18 | C[C@]1(COc2ccc(N3CC[S+]([O-])CC3)cc2)Cn2cc([N+](=O)[O-])nc2O1 | 6.25 (≈ 15.9 µM) |  | 
19 | C[C@]1(COc2ccc(N3CCC(Oc4ccc(F)cc4)CC3)cc2)Cn2cc([N+](=O)[O-])nc2O1 | 0.39 (≈ 0.832 µM) | 2.2 | 
20 | C[C@]1(COc2ccc(N3CCCCC3)cc2)Cn2cc([N+](=O)[O-])nc2O1 | 0.78 (≈ 2.18 µM) | 1.9 | 
21 | O=[N+]([O-])c1cn2c(n1)OC(COC/C=C/c1ccccc1)C2 (centres undefined) | 12.5 (≈ 41.5 µM) |  | 
22 | C[C@]1(COc2ccc(N3CCC(Oc4cccc(OC(F)(F)F)c4)CC3)cc2)Cn2cc([N+](=O)[O-])nc2O1 | 0.024 (≈ 0.0449 µM) | >4.4 | 
23 | C[C@]1(COc2ccc(C(F)(F)F)cc2)Cn2cc([N+](=O)[O-])nc2O1 | 0.2 (≈ 0.583 µM) | >4.4 | 
24 | COc1ccc(OC[C@@]2(C)Cn3cc([N+](=O)[O-])nc3O2)cc1 | 0.05 (≈ 0.164 µM) | 0.72 | 
25 | O=[N+]([O-])c1cn2c(n1)OC(COCc1ccccc1)C2 (centres undefined) | 3.13 (≈ 11.4 µM) |  | 
